Test results taken from ChEMBL document CHEMBL1132637, “Design and synthesis of potent, selective, and orally bioavailable tetrasubstituted imidazole inhibitors of p38 mitogen-activated protein kinase” (J Med Chem, 1999).

How the values were obtained:
MAP kinase p38 [1] = biological target: T1, MAP kinase p38 (Homo sapiens, UniProt O15264+Q15759+Q16539+P53778); assay: Inhibitory activity against Mitogen-activated protein kinase p38 (MAP kinase); format: protein assay
[2] = biological target: T2, RAF proto-oncogene serine/threonine-protein kinase (Homo sapiens, UniProt P04049); assay: Inhibitory activity against recombinant human RAF proto-oncogene serine/threonine-protein kinase
T2 sequence (P04049 whole entry): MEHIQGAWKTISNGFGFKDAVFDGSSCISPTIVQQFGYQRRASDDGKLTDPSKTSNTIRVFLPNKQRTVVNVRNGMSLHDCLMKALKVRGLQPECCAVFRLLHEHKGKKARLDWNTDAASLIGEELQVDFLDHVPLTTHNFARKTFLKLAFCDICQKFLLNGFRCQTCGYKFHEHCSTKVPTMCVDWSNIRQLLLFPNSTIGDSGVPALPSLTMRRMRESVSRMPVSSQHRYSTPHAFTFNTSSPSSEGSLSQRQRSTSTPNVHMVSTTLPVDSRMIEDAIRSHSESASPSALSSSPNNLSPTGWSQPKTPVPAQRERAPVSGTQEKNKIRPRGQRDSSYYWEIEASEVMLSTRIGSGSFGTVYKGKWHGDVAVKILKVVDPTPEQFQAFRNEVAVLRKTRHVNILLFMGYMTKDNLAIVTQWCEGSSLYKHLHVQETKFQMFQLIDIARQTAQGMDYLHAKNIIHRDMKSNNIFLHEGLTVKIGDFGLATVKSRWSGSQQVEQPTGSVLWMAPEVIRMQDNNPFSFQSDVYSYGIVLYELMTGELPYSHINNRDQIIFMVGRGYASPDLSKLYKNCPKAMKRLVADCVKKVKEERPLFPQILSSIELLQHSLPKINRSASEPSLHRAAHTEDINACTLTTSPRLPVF

[3] = biological target: Dual specificity mitogen-activated protein kinase kinase; MEK1/2 (Homo sapiens, UniProt P36507+Q02750); assay: Inhibition of MEK-1, Mitogen activated protein kinase kinase 1; format: protein assay
[4] = Oral maximum concentration in rat; format: ADME, organism-based; parameters: route oral; settings: in vivo
Procedure, shortened: (§1)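 Male Sprague-Dawley rats, n = 3, dosed iv at 2 mg/kg or orally at 10 mg/kg. Mean plasma concentrations were followed over time. Pharmacokinetic parameters were derived from these plasma profiles.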

[5] = biological target: T3, Mitogen-activated protein kinase 9 (Homo sapiens, UniProt P45984); assay: Inhibition of c-Jun N-terminal kinase 2-alpha 1
Target sequence in this assay (P45984 whole entry): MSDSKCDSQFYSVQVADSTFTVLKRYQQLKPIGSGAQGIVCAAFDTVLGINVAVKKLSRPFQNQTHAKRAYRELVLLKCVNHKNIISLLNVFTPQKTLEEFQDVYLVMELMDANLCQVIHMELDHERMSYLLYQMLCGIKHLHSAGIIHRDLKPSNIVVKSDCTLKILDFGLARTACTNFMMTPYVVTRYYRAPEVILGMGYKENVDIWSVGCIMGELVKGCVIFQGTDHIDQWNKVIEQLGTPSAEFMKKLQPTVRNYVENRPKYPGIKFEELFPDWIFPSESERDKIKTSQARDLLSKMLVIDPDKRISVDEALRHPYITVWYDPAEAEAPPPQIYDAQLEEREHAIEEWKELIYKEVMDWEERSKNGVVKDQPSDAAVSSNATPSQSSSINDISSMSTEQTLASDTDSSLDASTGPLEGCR

[6] = (§2) Clpl value in rat; format: ADME, organism-based; settings: plasma, read-out: Clpl; procedure, shortened: as §1
Protein kinase C (PKC) = assay: Inhibition of Protein kinase C; format: protein assay
Procedure, shortened: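 PKC (isozyme mix) was run at room temperature with 10 µM [33P]ATP and 70 µg/mL myelin basic protein substrate, under the supplier's conditions. Stopped with EDTA/pyrophosphate, filter-captured and counted by scintillation.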

[7] = biological target: cAMP-dependent protein kinase (PKA) (Homo sapiens, UniProt P22694+P17612+P22612); assay: Inhibition of Protein kinase A; format: protein assay
Procedure, shortened: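 PKA was run at room temperature with 10 µM [33P]ATP and 10 µM kemptide substrate, under the supplier's conditions. The reaction was stopped with 75 mM phosphoric acid. Product was captured on phosphocellulose filters, washed with phosphoric acid and counted by scintillation.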

[8] = (§3) Intravenous half life in rat was determined; format: ADME, organism-based; settings: in vivo; procedure, shortened: as §1
[9] = biological target: T3, Mitogen-activated protein kinase 9; assay: Inhibition of c-Jun N-terminal kinase 2-alpha 2
Target sequence in this assay (P45984 whole entry): as above

[10] = (§4) Vd sss value in rat; format: ADME, organism-based; settings: in vivo, read-out: Vdss; procedure, shortened: as §1
[11] = biological target: T2, RAF proto-oncogene serine/threonine-protein kinase; assay: Inhibition of human c-Raf kinase
[12] = Bioavailability in rat; format: ADME, organism-based; settings: in vivo; procedure, shortened: as §1
Rattus norvegicus [13] = organism: Rattus norvegicus; assay: as §2; format: ADME, organism-based; settings: in vivo; procedure, shortened: as §1
Rattus norvegicus [14] = assay: as §3; format: ADME, organism-based; settings: in vivo; procedure, shortened: as §1
MAP kinase p38 [15] = biological target: T1, MAP kinase p38; assay: Inhibition of Mitogen-activated protein kinase p38; format: protein assay
Rattus norvegicus [16] = organism: Rattus norvegicus; assay: as §4; format: ADME, organism-based; settings: in vivo; procedure, shortened: as §1
MAP kinase p38 [17] = biological target: T1, MAP kinase p38; assay: Inhibition of LPS-induced release of Tumor necrosis factor-alpha (TNF-alpha) from human whole blood; format: functional, tissue-based
[18] = biological target: T2, RAF proto-oncogene serine/threonine-protein kinase; assay: Inhibition human c-Raf kinase at 1000 nM
[19] = Intravenous half life in rat; format: ADME, organism-based; settings: in vivo; procedure, shortened: as §1
[20] = biological target: T2, RAF proto-oncogene serine/threonine-protein kinase; assay: Inhibition of human RAF kinase at 5000 nM
[21] = biological target: T3, Mitogen-activated protein kinase 9; assay: Inhibition of c-Jun N-terminal kinase 2-alpha 1 at 40000 nM
Target sequence in this assay (P45984 whole entry, looked up): as the sequence (P45984 whole entry) above

Row | SMILES | IC50 (MAP kinase p38 [1]) [nM] | IC50 [2] [nM] | IC50 [5] [nM] | other results
1 | Clc1cccc(-c2nc(-c3ccccc3)[nH]c2-c2ccncc2)c1 | 130 | 90 | – | –
2 | Oc1cccc(-c2nc(-c3ccccc3)[nH]c2-c2ccncc2)c1 | 140 | 23 | – | –
3 | CC(C)c1ccc(-c2[nH]c(-c3ccccc3)nc2-c2ccncc2)cc1 | 2100 | > 10000 | – | –
4 | C[C@H](Nc1cc(-c2c(-c3cccc(C(F)(F)F)c3)nc(C3CCNCC3)n2C)ccn1)c1ccccc1 | – | – | 1170 | IC50 [3]: > 10000 nM; Cmax [4]: 390 nM; clearance [6]: 63 mL/min/kg; IC50 (Protein kinase C (PKC)): > 1500 nM; IC50 [7]: > 1500 nM; half-life [8]: 2.85 h; IC50 [9]: 2200 nM; Vd [10]: 12.3 L/kg; IC50 [11]: 810 nM; bioavailability [12]: 85%
5 | C[C@H](Nc1nccc(-c2[nH]c(C3CCNCC3)nc2-c2cccc(C(F)(F)F)c2)n1)c1ccccc1 | – | – | 1750 | Clpl (Rattus norvegicus [13]): 146 mL/min/kg; T1/2 (Rattus norvegicus [14]): 1 min; IC50 (MAP kinase p38 [15]): 0.75 nM; Vdss (Rattus norvegicus [16]): 6.5 L/kg; IC50 (MAP kinase p38 [17]): 6 nM; IC50 [11]: 3500 nM; bioavailability [12]: 0%
6 | COc1cccc(-c2[nH]c(-c3ccccc3)nc2-c2ccncc2)c1 | 550 | 210 | – | –
7 | Fc1cccc(-c2[nH]c(-c3ccccc3)nc2-c2ccncc2)c1 | 495 | 3000 | – | –
8 | FC(F)(F)c1ccc(-c2[nH]c(-c3ccccc3)nc2-c2ccncc2)cc1 | 200 | 1400 | – | –
9 | CNc1nccc(-c2[nH]c(-c3ccccc3)nc2-c2ccccc2)n1 | 120 | 2100 | 175 | –
10 | Fc1ccc(-c2[nH]c(C3CCNCC3)nc2-c2ccncc2)cc1 | 9 | 80 | 210 | –
11 | COc1ccc(CNc2nccc(-c3[nH]c(C4CCNCC4)nc3-c3cccc(C(F)(F)F)c3)n2)cc1 | – | – | 735 | IC50 (MAP kinase p38 [15]): 7.6 nM; inhibition [18]: 66%
12 | c1ccc(-c2nc(-c3ccncc3)c(-c3ccc(C4CCCCC4)cc3)[nH]2)cc1 | > 10000 | 570 | – | –
13 | Clc1ccc(-c2nc(-c3ccccc3)[nH]c2-c2ccncc2)cc1 | 48 | 56 | – | –
14 | Nc1nccc(-c2[nH]c(C3CCNCC3)nc2-c2cccc(C(F)(F)F)c2)n1 | – | – | 3300 | clearance [6]: 167 mL/min/kg; half-life [8]: 0.132 h; IC50 (MAP kinase p38 [15]): 7 nM; Vd [10]: 1.23 L/kg; bioavailability [12]: 0%; inhibition [18]: 36%
15 | Clc1cc(Cl)cc(-c2[nH]c(-c3ccccc3)nc2-c2ccncc2)c1 | 137 | 1600 | – | –
16 | Fc1ccc(-c2[nH]c(C3CCCCC3)nc2-c2ccncc2)cc1 | 70 | 135 | 29 | –
17 | FC(F)(F)c1cccc(-c2nc(-c3ccccc3)[nH]c2-c2ccncc2)c1 | – | – | 910 | IC50 (MAP kinase p38 [15]): 86 nM; IC50 [11]: 2600 nM

Row | SMILES | IC50 (MAP kinase p38 [1]) [nM] | IC50 [2] [nM] | IC50 [5] [nM] | other results
18 | c1ccc(-c2ccc(-c3[nH]c(-c4ccccc4)nc3-c3ccncc3)cc2)cc1 | 1000 | 2500 | – | –
19 | c1ccc(-c2nc(-c3ccccc3)c(-c3ccncc3)[nH]2)cc1 | 180 | 380 | 130 | –
20 | c1ccc(-c2nc(-c3ccccc3)c(-c3ccncn3)[nH]2)cc1 | 700 | 5000 | 1420 | –
21 | Fc1ccc(-c2[nH]c(C3CCCNC3)nc2-c2ccncc2)cc1 (stereo unspecified) | – | 110 | 140 | –
22 | Oc1ccc(-c2[nH]c(-c3ccccc3)nc2-c2ccncc2)cc1 | 1400 | 390 | – | –
23 | N#Cc1ccc(-c2[nH]c(-c3ccccc3)nc2-c2ccncc2)cc1 | 970 | 86 | – | –
24 | C[C@H](Nc1nccc(-c2c(-c3cccc(C(F)(F)F)c3)nc(C3CCNCC3)n2C)n1)c1ccccc1 | – | – | – | Cmax [4]: 780 nM; clearance [6]: 38.3 mL/min/kg; half-life [19]: 4.9 h; Vd [10]: 12.7 L/kg; bioavailability [12]: 64%
25 | C[C@@H](Nc1nccc(-c2[nH]c(C3CCNCC3)nc2-c2cccc(C(F)(F)F)c2)n1)c1ccccc1 | 0.97 | 4500 | 295 | IC50 (MAP kinase p38 [17]): 0.4 nM
26 | Clc1ccc(-c2[nH]c(-c3ccccc3)nc2-c2ccncc2)cc1Cl | 28 | 20 | – | –
27 | COc1ccc(-c2nc(-c3ccccc3)[nH]c2-c2ccncc2)cc1 | 300 | 950 | – | –
28 | COc1ccc(CNc2nccc(-c3[nH]c(-c4ccccc4)nc3-c3ccccc3)n2)cc1 | 38 | 1000 | 98 | –
29 | C[C@H](Nc1nccc(-c2nc(C3CCNCC3)n(C)c2-c2cccc(C(F)(F)F)c2)n1)c1ccccc1 | – | – | – | inhibition [20]: 26%; inhibition [21]: 37%
30 | Clc1ccccc1-c1nc(-c2ccccc2)[nH]c1-c1ccncc1 | 150 | 610 | – | –
31 | Fc1ccc(-c2nc[nH]c2-c2ccncc2)cc1 | 170 | 1300 | 195 | –
32 | COC(=O)c1ccc(-c2[nH]c(-c3ccccc3)nc2-c2ccncc2)cc1 | – | – | – | IC50 (MAP kinase p38 [15]): > 10000 nM; IC50 [11]: 320 nM
33 | Nc1nccc(-c2[nH]c(-c3ccccc3)nc2-c2ccccc2)n1 | 57 | 750 | 180 | –
